According to ChEMBL document CHEMBL5380846, “2-Aminobenzoxazole Derivatives as Potent Inhibitors of the Sphingosine-1-Phosphate Transporter Spinster Homolog 2 (Spns2)” (J Med Chem, 2023):
Active and inactive are the calls of the source. The calls are words filed in the database; no cut-off is given here.

Each molecule was assayed against T1, Sphingosine-1-phosphate transporter SPNS2 (Mus musculus) (UniProt Q91VM4) (assay: Inhibition of mouse Spns2 expressed in Hela cells assessed as S1P release at 0.3 uM incubated for 18 to 20 hrs by LC-MS/MS analysis relative to control). Details: time 18-20 hrs.
T1 sequence (whole entry): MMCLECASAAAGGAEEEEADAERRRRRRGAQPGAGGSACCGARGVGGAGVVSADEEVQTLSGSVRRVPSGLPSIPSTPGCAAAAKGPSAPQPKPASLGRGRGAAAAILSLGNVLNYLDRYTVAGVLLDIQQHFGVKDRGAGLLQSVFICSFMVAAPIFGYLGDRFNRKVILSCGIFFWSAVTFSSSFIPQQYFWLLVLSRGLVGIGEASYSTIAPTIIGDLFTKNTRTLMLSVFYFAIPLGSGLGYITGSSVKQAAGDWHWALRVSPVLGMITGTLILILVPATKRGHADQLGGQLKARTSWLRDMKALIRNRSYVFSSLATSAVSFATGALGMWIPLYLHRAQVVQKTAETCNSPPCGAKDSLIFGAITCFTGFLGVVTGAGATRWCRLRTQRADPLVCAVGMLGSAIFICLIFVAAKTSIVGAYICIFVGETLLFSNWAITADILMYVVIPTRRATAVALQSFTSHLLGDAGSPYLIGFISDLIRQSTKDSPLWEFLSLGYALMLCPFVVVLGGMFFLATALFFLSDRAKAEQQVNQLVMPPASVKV
Format: cell-based
Outline: (§1)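 HeLa cells stably transfected (G418 selection) with mouse Spns2, grown to near confluence. Medium was replaced with RPMI 1640 containing 0.2% fatty acid-free BSA, 1 mM 4-deoxypyridoxine, 2 mM NaF and 0.2 mM Na3VO4. Compound was added to duplicate wells (0-2 μM) for 18–20 h. Medium S1P was measured by LC-MS/MS against d7-S1P and expressed as % inhibition versus no-inhibitor control.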

| Compound | inhibition [%] |
| --- | --- |
| CCCCCCCCCCc1ccc2[nH]c(NC[C@H]3CCNC3)nc2c1 | 34 |
| CCCCCCCCc1ccc2oc(NC[C@H]3CCNC3)nc2c1 | 42 |
| CCCCCCCCCc1ccc2oc(NC[C@H]3CCNC3)nc2c1 | 77 |
| CCCCCCCCCCCCc1ccc2oc(NC[C@H]3CCNC3)nc2c1 | 36 |
| CCCCCCCCCCc1ccc(-c2noc(CCCN)n2)cc1 | 30 |
| CCCCCCCCCCc1ccc2oc(NC[C@H]3CCNC3)nc2c1 | 56 |
| CCCCCCCCCCCc1ccc2oc(NC[C@H]3CCNC3)nc2c1 | 52 |

These molecules were tested on Mus musculus (assay: Decrease in plasma S1P level in mouse C57BL/6j at 10 mg/kg, ip measured after 4 hrs by LC-MS/MS analysis). Details: not given.
Format: functional, organism-based
Outline: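 Female C57BL/6j mice were injected IP at 10 mg/Kg, or with vehicle (PEG400/ethanol/solutol/water). Plasma was taken 4 h post dose. S1P was quantified by LC-MS/MS after TCA precipitation with a d7-S1P internal standard and methanol extraction. Comparison was by t-test.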

| Compound | Activity |
| --- | --- |
| CCCCCCCCCCc1ccc2oc(NC[C@H]3CCNC3)nc2c1 | inactive |

Each molecule was assayed on Mus musculus (assay: Decrease in circulating lymphocyte count in mouse C57BL/6j blood at 10 mg/kg, ip […]). Details: not given.

| Compound | Activity |
| --- | --- |
| CCCCCCCCCCc1ccc2oc(NC[C@H]3CCNC3)nc2c1 | Active |

The molecules below were run against T1, Sphingosine-1-phosphate transporter SPNS2 (Mus musculus) (assay: Inhibition of mouse Spns2 expressed in Hela cells assessed as S1P release at 1 uM incubated for 18 to 20 hrs by LC-MS/MS analysis relative to control). Details: time 18-20 hrs.
Format: cell-based
Outline: as §1

| Compound | inhibition [%] |
| --- | --- |
| CCCCCCCCCCc1ccc2oc(NC[C@@H]3CCNC3)nc2c1 | 50 |
| CCCCCCCCCCc1ccc2oc(N[C@@H]3CCCNC3)nc2c1 | 63 |
| CCCCCCCCCCc1ccc2oc(NC3CNC3)nc2c1 | 20 |
| CCCCCCCCCCc1ccc2oc(NC3CCNCC3)nc2c1 | 54 |
| CCCCCCCCCCc1ccc2oc(N3CC[C@H](N)C3)nc2c1 | 1 |
| CCCCCCCCCCc1ccc2oc(NCCN)nc2c1 | 16 |
| CCCCCCCCCCc1ccc2oc(NCCCCN)nc2c1 | 32 |
| CCCCCCCCCCc1ccc2oc(NCCCN)nc2c1 | 15 |
| CCCCCCCCCCc1ccc2oc(CCN)nc2c1 | 5 |
| CCCCCCCCCCc1ccc2oc(N3CC[C@@H](N)C3)nc2c1 | 4 |
| CCCCCCCCCCc1ccc2oc(N3CCNCC3)nc2c1 | 18 |
| CCCCCCCCCCc1ccc2oc(CCCCN)nc2c1 | 0 |
| CCCCCCCCCCc1ccc2oc(N[C@H]3CCCNC3)nc2c1 | 50 |
| CCCCCCCCCCc1ccc2oc(N(CCN)CCN)nc2c1 | 25 |
| CCCCCCCCCCc1ccc2oc(CCCCCN)nc2c1 | 25 |
| CCCCCCCCCCc1ccc2oc(N[C@H]3CCNC3)nc2c1 | 75 |
| CCCCCCCCCCc1ccc2oc(N(C)CCN)nc2c1 | 0 |
| CCCCCCCCCCc1ccc(-c2noc(CCCN)n2)cc1 | 44 |
| CCCCCCCCCCc1ccc2oc(NCC3CCNCC3)nc2c1 | 14 |
| CCCCCCCCCCc1ccc2oc(NC[C@H]3CCCNC3)nc2c1 | 2 |
| CCCCCCCCCCc1ccc2oc(CCCN)nc2c1 | 40 |
| CCCCCCCCCCc1ccc2oc(N[C@@H]3CCNC3)nc2c1 | 47 |
| CCCCCCCCCCc1ccc2oc(NC[C@@H]3CCCNC3)nc2c1 | 32 |
| CCCCCCCCCCc1ccc2oc(NC[C@H]3CCNC3)nc2c1 | 87 |
| CCCCCCCCCCc1ccc2oc(NCCCCCN)nc2c1 | 35 |
| CCCCCCCCCCc1ccc2oc(NC[C@@H]3CCCN3)nc2c1 | 6 |
| CCCCCCCCCCc1ccc2oc(NC[C@H]3CCCN3)nc2c1 | 0 |
